High-throughput results from PubChem.
Only some compounds are listed: those with a hit (about 3.4% of all), similar ones and a draw of the others.
CHT PAM = allosteric activators of human choline transporter CHT; B-score at 10 µM; CHT-expressing cells, membrane potential dye, choline EC20; active compounds read high; LV-AA mutant CHT in HEK293 cells; 310,000 tested, 0.49% active; Q9GZV3;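 active = initial fluorescence not abnormally high and integrated response B-score, plate-corrected, over 3 SD above library mean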
Target sequence (Q9GZV3 whole entry, looked up): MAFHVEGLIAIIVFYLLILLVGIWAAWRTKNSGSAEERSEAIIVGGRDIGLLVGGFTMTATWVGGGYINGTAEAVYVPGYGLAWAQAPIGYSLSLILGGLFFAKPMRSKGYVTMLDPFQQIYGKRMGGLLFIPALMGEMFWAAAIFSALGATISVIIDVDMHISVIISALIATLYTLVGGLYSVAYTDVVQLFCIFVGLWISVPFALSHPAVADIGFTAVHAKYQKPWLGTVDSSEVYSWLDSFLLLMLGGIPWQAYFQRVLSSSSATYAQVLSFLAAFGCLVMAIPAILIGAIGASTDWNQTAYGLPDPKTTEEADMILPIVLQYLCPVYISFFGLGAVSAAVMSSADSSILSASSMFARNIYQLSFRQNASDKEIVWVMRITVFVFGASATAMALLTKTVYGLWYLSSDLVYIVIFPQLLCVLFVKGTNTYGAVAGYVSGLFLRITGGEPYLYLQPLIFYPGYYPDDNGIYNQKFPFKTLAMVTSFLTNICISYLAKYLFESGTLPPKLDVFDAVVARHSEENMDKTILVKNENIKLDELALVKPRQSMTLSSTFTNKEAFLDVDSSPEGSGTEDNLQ
IMP-1 inhibitor = inhibitors of Pseudomonas aeruginosa IMP-1 metallo-beta-lactamase | 290,000 tested, 0.45% active | purified IMP-1, nitrocefin hydrolysis, epi-absorbance fluorescence | inhibition, % at 5.6 µM | AID 1556;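 active = inhibition above the mean plus 3 SD of all compounds in the same screening run, cut at about 4.5% in these data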
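System: Purified IMP-1 | Read-out basis: Percent enzyme inhibition | Controls: IMP-1 with DMSO as 0%, enzyme-free DMSO as 100% | Replicates: One well per compound | Doses: 5.6 µM nominal single concentration | Detection: Epi-absorbance fluorescence, 480 nm excitation, 530 nm emission | Incubation: 25 °C, 15 min preincubation, 25 min reaction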
TMEM16A act = activates or potentiates the mouse TMEM16A chloride channel | B-score at 10 µM | 340,000 tested, 0.3% active | AID 623877 | HEK293 TMEM16A/YFP-H148Q/I152L, iodide quench fluorescence; active compounds read low | Q8BHY3;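 active = fluorescence-ratio B-score plate-corrected deviation score at least 3 library SD below zero, with starting fluorescence score within 5 deviations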;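 also: channel opened by trigger with iodide after compound preincubation; score built on the fluorescence ratio of max minus min over baseline; more negative score means more quench and so TMEM16A activation or potentiation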
VIM-2 inhibitor = inhibitors of Pseudomonas aeruginosa VIM-2 metallo-beta-lactamase; 290,000 tested, 0.89% active; inhibition, % at 5.6 µM; purified VIM-2, nitrocefin hydrolysis, epi-absorbance fluorescence;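 active = inhibition above the mean of all tested compounds plus 3 SD, cutoff set per screening run, cut at about 7.5% in these data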;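 also: red hydrolysis product quenches plate fluorescence so inhibitors raise well fluorescence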
ANO1 block = inhibitors of mouse TMEM16A calcium-activated chloride channel; Q8BHY3; HEK293 TMEM16A/YFP iodide influx fluorescence, ionomycin; normalized B-score (activity score, 25-100; higher = stronger inhibition) at 10 µM; 310,000 tested, 1.2% active;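 active = ratio plate-corrected score three or more library SD toward inhibition, starting fluorescence score within five deviations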;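 also: score derived from kinetic fluorescence span divided by baseline fluorescence per well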
CHT block = human CHT choline transport inhibition; CHT-expressing cells, membrane potential dye, choline response; active compounds read low; B-score at 10 µM; 310,000 tested, 0.86% active;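 active = B-score over 3 SD under the library average, and starting fluorescence ratio not unusually high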;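 also: choline stimulus applied at its EC90 after an EC20 pre-addition; B-score computed on integrated fluorescence ratio after choline addition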
Large screens that a line does not name were inactive.

C[C@@H]1CC=C[C@H]2[C@H]1C(=O)N(Cc1ccccc1)[C@H]2c1ccc2ccccc2c1	none (no result: IMP-1 inhibitor, VIM-2 inhibitor)
CCc1nnc(NS(=O)(=O)c2ccc(NC(=S)NC(=O)/C=C/c3ccc(C(C)C)cc3)cc2)s1	ANO1 block 100
COc1ccc(CCn2c(=N)c(C(=O)NCC3CCCO3)cc3c(=O)n4ccccc4nc32)cc1 (stereo unspecified)	none
Cc1ccccc1Nc1c(-c2cccnc2)nc2ccc(Br)cn12	none
COc1ccccc1NC(=O)CSc1nccc(-c2ccco2)n1	none (no result: CHT PAM, IMP-1 inhibitor, VIM-2 inhibitor, ANO1 block, CHT block)
O=C(O)Cc1ccc(NC(=O)CCN2C(=O)c3ccc([N+](=O)[O-])cc3C2=O)cc1	TMEM16A act -6.3 (no result: CHT PAM, ANO1 block, CHT block)
Cc1c(Cc2ccccc2)c(=O)oc2c(C)c(OCC(=O)N3CCC(C(=O)O)CC3)ccc12	none
c1csc(-c2nn3cnnc3c3ccccc23)c1	VIM-2 inhibitor 11.9
CC(C)C[C@H](NC(=O)N1CCn2c1nc1ccccc12)C(=O)N[C@H](Cc1ccccc1)C(=O)O	none
COc1cccc(N=C(N)N=C(N)N)c1	none
O=C(NCCc1ccccc1)C1CCCN(S(=O)(=O)c2cnc[nH]2)C1 (stereo unspecified)	none
COc1cc(OC)c2c(-c3ccccc3)cc(=O)oc2c1C(CC(=O)N1CCCC1)c1ccc2c(c1)OCO2 (stereo unspecified)	none (no result: IMP-1 inhibitor, VIM-2 inhibitor)
CCC(C(=O)NC1CCCC1)N(Cc1ccco1)C(=O)CNS(=O)(=O)c1ccccc1 (stereo unspecified)	none
Cc1ccc(C(C(=O)NC2CCCCC2)N(Cc2ccccc2)C(=O)Cc2c[nH]c3ccccc23)o1 (stereo unspecified)	none
Cc1nnc(SCC(=O)n2c3c(c4ccccc42)CCCC3)s1	VIM-2 inhibitor 9.8
CCN(CC)C(=O)COc1ccc2c3c(c(=O)oc2c1C)CCCC3	VIM-2 inhibitor 8.0
CSc1nc(SCC(N)=O)c2c3c(sc2n1)CN(C)CC3	CHT PAM 6.26
CCOc1ccc(N2CSC(=S)N(c3ccc(OCC)cc3)C2)cc1	IMP-1 inhibitor 4.7
COc1ccccc1C(c1nnnn1CC1CCCO1)N1CCC(C(N)=O)CC1 (stereo unspecified)	none
O=S(CC(O)COCc1ccc(Cl)cc1)c1ccccn1 (stereo unspecified)	TMEM16A act -8.1
CC1(C)SC(=S)N(/N=C/c2ccc(O)cc2)C1N(O)C(=O)Nc1ccc([N+](=O)[O-])cc1 (stereo unspecified)	ANO1 block 100
Cc1c(OC(C(=O)O)c2ccccc2)ccc2c1oc(=O)c1ccccc12 (stereo unspecified)	none
C=CCn1c(SCC(=O)N(CC)c2c(N)n(Cc3ccccc3)c(=O)[nH]c2=O)nnc1-c1ccccc1OC	none (no result: CHT PAM, IMP-1 inhibitor, VIM-2 inhibitor, ANO1 block, CHT block)
COCCOC(=O)c1c(NC(=O)COC(=O)Cc2cccc(OC)c2)sc(C(N)=O)c1C	none
O=C(Nc1cccc2c1C(=O)NC2=O)c1cccc(N2C(=O)CCC2=O)c1	IMP-1 inhibitor 8.8
Cc1nn(-c2ccccc2)c(N)c1Sc1ccccc1[N+](=O)[O-]	none
CCOC(=O)c1cnc2ccc(C(=O)OC)cc2c1Nc1ccc2c(c1)OCCO2	none
CCCc1ccc(Oc2coc3cc(OCC(=O)Nc4ccccc4C)ccc3c2=O)cc1	TMEM16A act -5.2
CC(C)(C)OC(=O)C[C@H]1C/C=C\C[C@H](CC(=O)N(CCO)Cc2ccccc2)C(=O)NCCOC1=O	none (no result: CHT PAM, IMP-1 inhibitor, VIM-2 inhibitor, ANO1 block, CHT block)
CN(Cc1ccccc1)C(=O)C1CCN(S(=O)(=O)c2ccc(-n3cnnn3)cc2)CC1	none
Cc1ccc(NC(=O)CSc2nc3ccccc3c(=O)n2CCCN2CCCCC2)cc1C	CHT PAM 7.28
O=C(COC(=O)/C=C/c1ccc([N+](=O)[O-])cc1)NCC1CCCCC1	none (no result: CHT PAM, IMP-1 inhibitor, VIM-2 inhibitor, ANO1 block, CHT block)
CSc1nc(N)c2c3c(sc2n1)CN(C)CC3	CHT PAM 7.68
COc1ccc(CC2(C)OC(c3ccc(C)cc3)=NN2C(C)=O)cc1 (stereo unspecified)	none
CC(C)(C)OC(=O)C[C@@H]1C/C=C\C[C@@H](CC(=O)N(CCO)Cc2ccccc2)C(=O)NCCOC1=O	TMEM16A act -4.82 (no result: CHT PAM, IMP-1 inhibitor, VIM-2 inhibitor, ANO1 block, CHT block)
O=C1OC[C@H](Cc2ccc3c(c2)OCO3)/C1=C\c1ccc2c(c1)OCO2	ANO1 block 25 (no result: IMP-1 inhibitor, VIM-2 inhibitor)
CCC(C)(C)C1CCc2c(sc(NC(=O)c3ccccc3C(=O)O)c2C#N)C1 (stereo unspecified)	CHT block -7.7
NC(=O)NOCc1ccccc1F	none
CC1=NOC(=O)/C1=C\c1ccc(-c2cccc(Cl)c2)o1	ANO1 block 100
COCCNC(=S)N(CCc1c(C)[nH]c2ccc(Cl)cc12)Cc1cccs1	ANO1 block 100
COC(=O)CN1C(=O)C(C)=C(c2ccc(C)cc2)S1(=O)=O	none
Nc1nccc(SCc2ccccc2)n1	none (no result: CHT PAM, IMP-1 inhibitor, VIM-2 inhibitor, ANO1 block, CHT block)
COc1ccc(S(=O)(=O)NCCSC(C)(C)C)c(Cl)c1Cl	ANO1 block 25
CCN1C(=O)[C@H]2[C@@H](c3ccc(-c4ccc5c(c4)OCO5)c(OC)c3)N[C@@](C)(C(=O)OC)[C@H]2C1=O	none (no result: CHT PAM, IMP-1 inhibitor, VIM-2 inhibitor, ANO1 block, CHT block)
COc1cc(C(=S)N2CCOCC2)ccc1OC(=O)c1cccc(C)c1	ANO1 block 25
Cc1cc(OC(=O)c2ccccc2F)c([N+](=O)[O-])c(=O)[nH]1	none
CSCC[C@H](NC(=O)N1CCn2c1nc1ccccc12)C(=O)NCc1ccc(F)cc1	IMP-1 inhibitor 51
NC(=O)C1CCN(C(=O)CC(c2ccccc2)c2ccccc2)CC1	none
CCOc1ccccc1C(=O)N1c2ccccc2Sc2ccccc21	ANO1 block 100
C=CCn1c(CSc2nc3ccccc3s2)nnc1SCC(=O)NCc1cccnc1	none
O=C(C1CCN(S(=O)(=O)c2cnc[nH]2)CC1)N(CCc1ccccc1)Cc1ccccc1	none
COc1ccc(CN(C)C(=O)c2ccc(OCC(=O)Nc3cccc(C(F)(F)F)c3)c(OC)c2)c(OC)c1	ANO1 block 100 (no result: IMP-1 inhibitor, VIM-2 inhibitor)
Cc1ccc(/C=N/N2C(=S)SC(C)(C)C2N(O)C(=O)Nc2ccc([N+](=O)[O-])cc2)cc1 (stereo unspecified)	none
Nc1ccc(Cl)c(S(=O)(=O)Nc2cccc(Cl)c2)c1	CHT block -8.9
Oc1ccc(/C=N/Nc2nn3cnnc3c3ccccc23)cc1	VIM-2 inhibitor 8.8
COc1ccc(C(CC(=O)Nc2ccc(F)cc2)c2ccccc2)cc1 (stereo unspecified)	none
O=CNC(n1cnc2c(N3CCOCC3)ncnc21)C(Cl)(Cl)Cl (stereo unspecified)	TMEM16A act -7.2
OCCCNc1c2ccccc2nc2ccccc12	VIM-2 inhibitor 8.3
Cc1c(OC(C(=O)O)c2ccccc2)ccc2c3c(c(=O)oc12)CCC3 (stereo unspecified)	VIM-2 inhibitor 7.7 (no result: CHT PAM, ANO1 block, CHT block)
CC(C)CSC1=NSC2=NC(=O)/C(=C\c3ccccc3)C(=N)N12	ANO1 block 25
C#CCOCCOCCOCCNc1nc(N2CCN(C(=O)CCCCCCCCCCNC(=O)[C@H](CCCCN)n3cc(C)nn3)CC2)nc(N2CCN(C(=O)CCCCCCCCCCNC(=O)[C@@H]([C@H](C)CC)n3cc(CCCCCN)nn3)CC2)n1	TMEM16A act -18.3, ANO1 block 25 (no result: IMP-1 inhibitor, VIM-2 inhibitor)
COc1cc(OC)c(S(=O)(=O)Nc2ccc(C(=O)O)cc2)cc1S(=O)(=O)Nc1ccc(C(=O)O)cc1	none
COc1ccccc1Oc1ccc2c(c1)C(=O)N(c1ccc(Br)c3cccnc13)C2=O	IMP-1 inhibitor 4.9
COc1ccccc1/C=C/C(=O)OCC(=O)NC1CCCCCCC1	none (no result: CHT PAM, IMP-1 inhibitor, VIM-2 inhibitor, ANO1 block, CHT block)
